In brackets after ≈: the same amount, converted by molar mass.
Key:
Staphylococcus aureus = test: Antibacterial activity against Staphylococcus aureus ATCC 25923 assessed as growth inhibition incubated for 18 hrs by broth dilution method; type: functional; settings: ATCC 25923, 18 h
Summary of the method: (§1)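 Broth microdilution following CA-SFM recommendations. Inoculum was 10^5 CFU in Mueller-Hinton broth with two-fold serial drug dilutions. Plates were incubated 18 h at 37 °C. MIC was the lowest concentration giving complete inhibition of visible growth. Values are means, n = 3.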

[1] = test system: Staphylococcus intermedius; test: Antibacterial activity against Staphylococcus intermedius 1051997 assessed as growth inhibition incubated for 18 hrs by broth dilution method; type: functional; settings: Staphylococcus intermedius, 1051997, 18 h; summary of the method: as §1
Pseudomonas aeruginosa [2] = test: Antibacterial activity against Pseudomonas aeruginosa ATCC 27853 assessed as growth inhibition incubated for 18 hrs by broth dilution method; type: functional; settings: ATCC 27853, 18 h; summary of the method: as §1
Escherichia coli [3] = test: Antibacterial activity against Escherichia coli ATCC 25922 assessed as growth inhibition incubated for 18 hrs by broth dilution method; type: functional; settings: ATCC 25922, 18 h; summary of the method: as §1
Klebsiella pneumoniae [4] = test: Antibacterial activity against Klebsiella pneumoniae ATCC 700603 assessed as growth inhibition incubated for 18 hrs by resazurin dye based assay; type: functional; settings: Klebsiella pneumoniae, 700603, 18 h
Summary of the method: (§2)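 Overnight cultures were diluted 40-fold in MHB and grown 1.5–2 h at 37 °C to mid-log phase. Cells were added at 5×10^5 CFU/mL final to two-fold compound dilutions (0.008–32 μg/mL final), in duplicate, for 18 h at 37 °C. Resazurin (0.001% final) was added for 2 h and MIC read by eye. Means, n = 2.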

Acinetobacter baumannii [5] = test: Antibacterial activity against Acinetobacter baumannii ATCC 19606 assessed as growth inhibition incubated for 18 hrs by resazurin dye based assay; type: functional; settings: ATCC 19606 = CIP 70.34 = JCM 6841, 18 h; summary of the method: as §2
Candida albicans = test: Antifungal activity against Candida albicans ATCC 90028 assessed as growth inhibition incubated for 36 hrs by resazurin dye based assay; type: functional; settings: ATCC 90028, 36 h
Summary of the method: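 Yeast was grown 3 days on YPD agar at 30 °C. Colonies were suspended and diluted in YNB broth to 2.5×10^3 CFU/mL, then added to two-fold compound dilutions (0.008–32 μg/mL final), in duplicate. Plates stood 36 h at 35 °C without shaking. Means, n = 2.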

Cryptococcus neoformans = test: Antifungal activity against Cryptococcus neoformans ATCC 208821 assessed as growth inhibition incubated for 36 hrs by resazurin dye based assay; type: functional; settings: ATCC 208821, 36 h
Summary of the method: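 Cryptococcus was grown 3 days on YPD agar at 30 °C, suspended, and diluted in YNB broth to 2.5×10^3 CFU/mL. Cells were exposed to 0.008–32 μg/mL compound (final), in duplicate, for 36 h at 35 °C without shaking. Resazurin (0.006% final) was added for a further 3 h. MIC was read from absorbance at OD570–600. Means, n = 2.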

Pseudomonas aeruginosa [6] = test: Potentiation of doxycycline-induced antibacterial activity against Pseudomonas aeruginosa ATCC 27853 assessed as concentration required to restore 2 ug/ml doxycycline activity measured after 18 hrs; type: functional
Summary of the method: (§3)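 Inoculum was 5×10^5 CFU in MHB with two-fold serial dilutions of adjuvant plus fixed doxycycline at 2 μg/mL. […] Repeated independently in triplicate.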

Pseudomonas aeruginosa [7] = test: Potentiation of erythromycin-induced antibacterial activity against Pseudomonas aeruginosa ATCC 27853 assessed as concentration required to restore 2 ug/ml erythromycin activity measured after 18 hrs; type: functional
Pseudomonas aeruginosa [8] = test: Potentiation of chloramphenicol-induced antibacterial activity against Pseudomonas aeruginosa ATCC 27853 assessed as concentration required to restore 2 ug/ml chloramphenicol activity measured after 18 hrs; type: functional
Pseudomonas aeruginosa [9] = test: Potentiation of nalidixic acid-induced antibacterial activity against Pseudomonas aeruginosa ATCC 27853 assessed as concentration required to restore 2 ug/ml nalidixic acid activity measured after 18 hrs; type: functional
Escherichia coli [10] = test: Potentiation of doxycycline-induced antibacterial activity against Escherichia coli ATCC 25922 assessed as concentration required to restore 2 ug/ml doxycycline activity measured after 18 hrs; type: functional; summary of the method: as §3
Escherichia coli [11] = test: Potentiation of erythromycin-induced antibacterial activity against Escherichia coli ATCC 25922 assessed as concentration required to restore 2 ug/ml erythromycin activity measured after 18 hrs; type: functional
Escherichia coli [12] = test: Potentiation of chloramphenicol-induced antibacterial activity against Escherichia coli ATCC 25922 assessed as concentration required to restore 2 ug/ml chloramphenicol activity measured after 18 hrs; type: functional
Escherichia coli [13] = test: Potentiation of nalidixic acid-induced antibacterial activity against Escherichia coli ATCC 25922 assessed as concentration required to restore 2 ug/ml nalidixic acid activity measured after 18 hrs; type: functional
Klebsiella pneumoniae [14] = test: Potentiation of doxycycline-induced antibacterial activity against Klebsiella pneumoniae ATCC 13443 assessed as concentration required to restore 2 ug/ml doxycycline activity measured after 18 hrs; type: functional; summary of the method: as §3
Klebsiella pneumoniae [15] = test: Potentiation of erythromycin-induced antibacterial activity against Klebsiella pneumoniae ATCC 13443 assessed as concentration required to restore 2 ug/ml erythromycin activity measured after 18 hrs; type: functional
Klebsiella pneumoniae [16] = test: Potentiation of chloramphenicol-induced antibacterial activity against Klebsiella pneumoniae ATCC 13443 assessed as concentration required to restore 2 ug/ml chloramphenicol activity measured after 18 hrs; type: functional
Klebsiella pneumoniae [17] = test: Potentiation of nalidixic acid-induced antibacterial activity against Klebsiella pneumoniae ATCC 13443 assessed as concentration required to restore 2 ug/ml nalidixic acid activity measured after 18 hrs; type: functional
Acinetobacter baumannii [18] = test: Potentiation of doxycycline-induced antibacterial activity against Acinetobacter baumannii AYE assessed as concentration required to restore 2 ug/ml doxycycline activity measured after 18 hrs; type: functional; summary of the method: as §3
Acinetobacter baumannii [19] = test: Potentiation of erythromycin-induced antibacterial activity against Acinetobacter baumannii AYE assessed as concentration required to restore 2 ug/ml erythromycin activity measured after 18 hrs; type: functional
Acinetobacter baumannii [20] = test: Potentiation of chloramphenicol-induced antibacterial activity against Acinetobacter baumannii AYE assessed as concentration required to restore 2 ug/ml chloramphenicol activity measured after 18 hrs; type: functional
Acinetobacter baumannii [21] = test: Potentiation of nalidixic acid-induced antibacterial activity against Acinetobacter baumannii AYE assessed as concentration required to restore 2 ug/ml nalidixic acid activity measured after 18 hrs; type: functional
L6 = test: Cytotoxicity against rat L6 cells measured after 72 hrs by alamar blue assay; type: cell-based; settings: L6, 72 h
Summary of the method: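 Rat L6 myoblasts, 4×10^4/well in RPMI 1640 with L-glutamine and 10% FBS, received seven 3-fold dilutions (90 to 0.123 μg/mL) for 72 h. Alamar Blue was added for 2 h and fluorescence read at ex 536/em 588 nm. Podophyllotoxin served as reference. Means, n = 2.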

[22] = Hemolytic activity against Sprague-Dawley rat RBC assessed as release of hemoglobin at 50 uM incubated for 1 hr relative to control; type: ADME, cell-based, Erythrocyte; settings: red blood cells (erythrocytes), read-out: Activity
Summary of the method: (§4)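 Fresh Sprague-Dawley rat erythrocytes were washed in saline and resuspended at 2% v/v. Cells were incubated with compound in DMSO/PBS for 1 h at 37 °C, then centrifuged at 200 g, and supernatant absorbance read at 540 nm. Results were normalised to DMSO/PBS (0%) and 0.1% Triton X-100 (100%). Single-point testing used 50 μM; HC50 came from 10-point curves. Means of three experiments.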

[23] = Hemolytic activity against Sprague-Dawley rat RBC assessed as release of hemoglobin incubated for 1 hr; type: ADME, cell-based, Erythrocyte; settings: red blood cells (erythrocytes); summary of the method: as §4
[24] = Cytotoxicity against human HEK293 cells measured after 20 hrs by resazurin dye based fluorescence assay; type: cell-based
Summary of the method: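 HEK293 cells, 5,000/well in DMEM with 10% FBS, were exposed to compound for 20 h at 37 °C, 5% CO2. Resazurin (100 μM final) was added for 3 h, then fluorescence read at ex 560/em 590. Signal was normalised to tamoxifen (74 μg/mL, 0%) and untreated growth (100%), and CC50 came from dose-response fitting. Top dose 32 μg/mL. Means, n = 2.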

SMILES	MIC (Staphylococcus aureus) [µM]	MIC (Pseudomonas aeruginosa [2]) [µM]	MIC (Escherichia coli [3]) [µM]	MIC (Klebsiella pneumoniae [4]) [µM]	MIC (Acinetobacter baumannii [5]) [µM]	MIC (Candida albicans) [µM]	MIC (Cryptococcus neoformans) [µM]	Activity (Pseudomonas aeruginosa [6]) [µM]	Activity (Pseudomonas aeruginosa [7]) [µM]	Activity (Pseudomonas aeruginosa [8]) [µM]	Activity (Pseudomonas aeruginosa [9]) [µM]	Activity (Escherichia coli [10]) [µM]	Activity (Escherichia coli [11]) [µM]	Activity (Escherichia coli [12]) [µM]	Activity (Escherichia coli [13]) [µM]	Activity (Klebsiella pneumoniae [14]) [µM]	Activity (Klebsiella pneumoniae [15]) [µM]	Activity (Klebsiella pneumoniae [16]) [µM]	IC50 (L6) [µM]	hemolysis at 1 h, 50 µM [22] [%]	further results
O=C(NCCCNCCCCNCCCNC(=O)C(=O)c1c[nH]c2cc(Br)ccc12)C(=O)c1c[nH]c2cc(Br)ccc12	6.25 (≈ 4.39 µg/mL)	100 (≈ 70.2 µg/mL)	100 (≈ 70.2 µg/mL)	> 34	> 34	17.2 (≈ 12.1 µg/mL)	1.1 (≈ 0.773 µg/mL)	6.25 to 12.5	200	>200	50	6.25	50	>200	>200	6.25	50	200	7.7	91	MIC [1]: 3.12 µM (≈ 2.2 µg/mL); Activity (Klebsiella pneumoniae [17]): 25 µM; Activity (Acinetobacter baumannii [18]): 25 µM; Activity (Acinetobacter baumannii [19]): 25 µM; Activity (Acinetobacter baumannii [20]): >200 µM; Activity (Acinetobacter baumannii [21]): 200 µM; HC50 at 1 h [23]: 20 µM
O=C(NCCCNCCCCNCCCNC(=O)C(=O)c1c[nH]c2cc(Br)c(Br)cc12)C(=O)c1c[nH]c2cc(Br)c(Br)cc12.O=C(O)C(F)(F)F.O=C(O)C(F)(F)F	25	100	50	> 29.4	> 29.4	> 29.4	3.65	25	–	–	–	–	–	–	–	–	–	–	6.03	88.7	CC50 at 20 h [24]: 1.62 µM; HC50 at 1 h [23]: 17 µM
COc1cccc2c(C(=O)C(=O)NCCCNCCCCNCCCNC(=O)C(=O)c3c[nH]c4c(OC)cccc34)c[nH]c12	15 (≈ 9.07 µg/mL)	> 200	> 200	> 38.4	> 38.4	38.4 (≈ 23.2 µg/mL)	> 38.4	3.75 to 7.5	100	30	60	3.75	>200	>200	>200	>200	>200	>200	62	0	Activity (Klebsiella pneumoniae [17]): >200 µM; Activity (Acinetobacter baumannii [18]): 15 µM; Activity (Acinetobacter baumannii [19]): >200 µM; Activity (Acinetobacter baumannii [20]): >200 µM; Activity (Acinetobacter baumannii [21]): >200 µM; CC50 at 20 h [24]: 27.1 µM

Source: ChEMBL document CHEMBL4311975, “Exploration of the antibiotic potentiating activity of indolglyoxylpolyamines” (Eur J Med Chem, 2019)
